For four molecules, MIC and zone of inhibition results are on record in ChEMBL document CHEMBL3091449, “Synthesis and antimicrobial profile of N-substituted imidazolium oximes and their monoquaternary salts against multidrug resistant bacteria” (2013).

Common to all, as to format: functional
The test system of assay [1] is Aeromonas hydrophila. As to the kind of experiment: Antibacterial activity against Aeromonas hydrophila FNSST 014 after 18 to 24 hrs by two-fold broth microdilution assay. Put shortly: (§1)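 CLSI two-fold broth microdilution was used. Compounds were dissolved in DMSO, brought to 10 mg/mL in medium, then serially diluted in Mueller Hinton broth over 400–0.09 µg/mL. Overnight MHB cultures were diluted to 10^6 CFU/mL, and 10 µL was added per well. Plates were incubated 18–24 h at 37 °C, then 0.2 mg/mL INT was added for 30 min at 37 °C. MIC was the lowest concentration with no visible growth or pink colour, triplicate.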
In general terms: Broth dilution looks for growth in wells or tubes with falling amounts of substance.

The test system of assay [2] is Pseudomonas aeruginosa. The experiment in a line: Antibacterial activity against Pseudomonas aeruginosa FNSST 982 after 18 to 24 hrs by two-fold broth microdilution assay. The procedure, abridged: as §1
In assay [3] the test system is Klebsiella pneumoniae. As to the kind of experiment: Antibacterial activity against Klebsiella pneumoniae FNSST 011 after 18 to 24 hrs by two-fold broth microdilution assay. Put shortly:
as §1

In assay [4] the test system is Escherichia coli. As to the kind of experiment: Antibacterial activity against Escherichia coli FNSST 982 after 18 to 24 hrs by two-fold broth microdilution assay. The procedure, abridged: as §1
The subject of assay [5] is Clostridium perfringens. The experiment in a line: Antibacterial activity against Clostridium perfringens FNSST 4999 after 18 to 24 hrs by two-fold broth microdilution assay. The procedure, abridged:
(§2)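 CLSI two-fold broth microdilution. Compounds dissolved in DMSO, 10 mg/mL stock, serially diluted to 400–0.09 µg/mL in Mueller Hinton broth. Wells inoculated with 10^6 CFU/mL bacteria and incubated 18–24 h at 37 °C. 0.2 mg/mL INT added for 30 min. MIC taken as the lowest concentration with no visible growth or pink colour. Triplicate.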

The test system of assay [6] is Staphylococcus aureus. The experiment in a line: Antibacterial activity against Staphylococcus aureus ATCC 25923 after 18 to 24 hrs by two-fold broth microdilution assay. The procedure, abridged: as §1
In assay [7] the test system is Enterococcus faecalis. The experiment in a line: Antibacterial activity against Enterococcus faecalis ATCC 29212 after 18 to 24 hrs by two-fold broth microdilution assay. Put shortly: as §1
The test system of assay [8] is Bacillus cereus. The experiment in a line: Antibacterial activity against Bacillus cereus ATCC 11778 after 18 to 24 hrs by two-fold broth microdilution assay. The procedure, abridged: as §1
A further assay has as its system Aspergillus fumigatus. As to the kind of experiment: Antifungal activity against Aspergillus fumigatus FNSST 3833 assessed as diameter of zone of inhibition at 250 ug/disc after 72 hrs by disc diffusion method. As to conditions: FNSST 3833, 72 h, read-out: DIZ. The procedure, abridged:
(§3)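 Fungi were grown overnight at 30 °C in Sabouraud dextrose broth to 10^4 cfu/mL, and 100 µL was spread on Sabouraud dextrose agar. 6 mm discs carried 250 µg (25 µL of a 10 mg/mL stock in 96% ethanol), with ethanol as the negative control. Incubation was at 30 °C for 48 h (yeast) or 72 h (molds). Zone diameter was read including the disc, in triplicate, mean ± SE.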

The test system of the next assay is Talaromyces funiculosus. As to the kind of experiment: Antifungal activity against Penicillium funiculosum FNSST 3724 assessed as diameter of zone of inhibition at 250 ug/disc after 72 hrs by disc diffusion method. As to conditions: FNSST 3724, 72 h, read-out: DIZ. The procedure, abridged: as §3
A general note: Agar diffusion results depend on both activity and mobility in agar.

Assay [9] concerns Aeromonas hydrophila. As to the kind of experiment: Antibacterial activity against Aeromonas hydrophila FNSST 014 assessed as diameter of zone of inhibition at 250 ug/disc after 24 hrs by disc diffusion method. As to conditions: FNSST 014, 24 h, read-out: DIZ. Put shortly:
(§4)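 Bacteria were grown overnight at 37 °C in TSB to about 10^6 cfu/mL, and 100 µL was spread on Mueller Hinton agar. Sterile 6 mm discs were each loaded with 25 µL of a 10 mg/mL stock in 96% ethanol, giving 250 µg/disc. Ethanol served as the negative control. Plates were incubated 24 h at 37 °C. Inhibition zone diameter was measured including the disc, in triplicate, as mean ± SE.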

The test system of assay [10] is Pseudomonas aeruginosa. As to the kind of experiment: Antibacterial activity against Pseudomonas aeruginosa FNSST 982 assessed as diameter of zone of inhibition at 250 ug/disc after 24 hrs by disc diffusion method. As to conditions: FNSST 982, 24 h, read-out: DIZ. The procedure, abridged: as §4
Assay [11] concerns Klebsiella pneumoniae. The experiment in a line: Antibacterial activity against Klebsiella pneumoniae FNSST 011 assessed as diameter of zone of inhibition at 250 ug/disc after 24 hrs by disc diffusion method. As to conditions: FNSST 011, 24 h, read-out: DIZ. The procedure, abridged:
as §4

Assay [12] deals with Escherichia coli. The experiment in a line: Antibacterial activity against Escherichia coli FNSST 982 assessed as diameter of zone of inhibition at 250 ug/disc after 24 hrs by disc diffusion method. To be noted: FNSST 982, 24 h, read-out: DIZ. The procedure, abridged:
as §4

For assay [13], the system named is Clostridium perfringens. The experiment in a line: Antibacterial activity against Clostridium perfringens FNSST 4999 assessed as diameter of zone of inhibition at 250 ug/disc after 24 hrs by disc diffusion method. To be noted: FNSST 4999, 24 h, read-out: DIZ. The procedure, abridged: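 Disc diffusion per CLSI: 100 µL of 10^6 cfu/mL bacterial suspension spread on Mueller Hinton agar. 6 mm discs loaded with 25 µL of 10 mg/mL compound stock in 96% ethanol (250 µg/disc); ethanol as negative control. Incubated 24 h at 37 °C. Inhibition zone diameter measured in mm including the disc, triplicate, reported as mean ± SE.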

Assay [14] has as its system Staphylococcus aureus. The experiment in a line: Antibacterial activity against Staphylococcus aureus ATCC 25923 assessed as diameter of zone of inhibition at 250 ug/disc after 24 hrs by disc diffusion method. To be noted: ATCC 25923, 24 h, read-out: DIZ. Put shortly: as §4
The subject of assay [15] is Enterococcus faecalis. The experiment in a line: Antibacterial activity against Enterococcus faecalis ATCC 29212 assessed as diameter of zone of inhibition at 250 ug/disc after 24 hrs by disc diffusion method. As to conditions: ATCC 29212, 24 h, read-out: DIZ. The procedure, abridged: as §4
Assay [16] deals with Bacillus cereus. As to the kind of experiment: Antibacterial activity against Bacillus cereus ATCC 11778 assessed as diameter of zone of inhibition at 250 ug/disc after 24 hrs by disc diffusion method. To be noted: ATCC 11778, 24 h, read-out: DIZ. The procedure, abridged: as §4
The subject of the next assay is Candida albicans. As to the kind of experiment: Antifungal activity against Candida albicans ATCC 10231 assessed as diameter of zone of inhibition at 250 ug/disc after 48 hrs by disc diffusion method. As to conditions: ATCC 10231, 48 h, read-out: DIZ. The procedure, abridged:
as §3

Assay [17] concerns Pseudomonas aeruginosa. The experiment in a line: Antibacterial activity against GIM-1 expressing Pseudomonas aeruginosa isolate 197 after 18 to 24 hrs by two-fold broth microdilution assay. Put shortly: as §1
The test system of a further assay is Acinetobacter baumannii. The experiment in a line: Antibacterial activity against SIM-1 expressing Acinetobacter baumannii isolate 170 after 18 to 24 hrs by two-fold broth microdilution assay. The procedure, abridged:
as §2

The subject of assay [18] is Aeromonas caviae. As to the kind of experiment: Antibacterial activity against TEM-1/CTX-M-15 expressing Aeromonas caviae isolate 260 after 18 to 24 hrs by two-fold broth microdilution assay. The procedure, abridged:
as §1

Assay [19] has as its system Aeromonas caviae. As to the kind of experiment: Antibacterial activity against […] expressing Aeromonas caviae isolate 258 after 18 to 24 hrs by two-fold broth microdilution assay. Put shortly:
as §1

The subject of assay [20] is Aeromonas hydrophila. As to the kind of experiment: Antibacterial activity against TEM-1/SHV-12 expressing Aeromonas hydrophila isolate 268 after 18 to 24 hrs by two-fold broth microdilution assay. Put shortly:
as §1

The subject of another assay is Kluyvera intermedia. As to the kind of experiment: Antibacterial activity against TEM-1/SHV-12/[…] expressing Enterobacter intermedius isolate 243 after 18 to 24 hrs by two-fold broth microdilution assay. The procedure, abridged: as §1
In assay [21] the test system is Klebsiella pneumoniae. As to the kind of experiment: Antibacterial activity against TEM-1/SHV-12 expressing Klebsiella pneumoniae isolate 303 after 18 to 24 hrs by two-fold broth microdilution assay. The procedure, abridged:
as §1

The structures appear in SMILES notation. Values after ≈ are worked out from the molar mass of the structure shown. Bounds are passed on as bounds.

One may read the MIC as the smallest concentration in the dilution series that meets the test's criterion for growth inhibition. Higher therefore signals a need for much substance. As for `O/N=C/c1n(Cc2ccccc2)cc[n+]1Cc1ccccc1.[Br-]`, the MIC worked out at 50 µg/mL against Aeromonas hydrophila [1]; 62.5 µg/mL against Pseudomonas aeruginosa [2]; 42 µg/mL against Klebsiella pneumoniae [3]; 100 µg/mL against Escherichia coli [4]; 25 µg/mL with Clostridium perfringens [5]; 12.5 µg/mL with Staphylococcus aureus [6]. Further, the MIC is 12.5 µg/mL with Enterococcus faecalis [7] and 75 µg/mL in the assay on Bacillus cereus [8]. The zone of inhibition at 250 µg/disc in the assay on Aspergillus fumigatus turned out to be 20.9 mm; in the assay on Talaromyces funiculosus it was 17.6 mm; with Aeromonas hydrophila [9], 17.1 mm; with Pseudomonas aeruginosa [10], 12.4 mm; in the assay on Klebsiella pneumoniae [11], 18.6 mm; in the assay on Escherichia coli [12], 14.2 mm. For the same molecule, the zone of inhibition at 250 µg/disc with Clostridium perfringens [13] turned out to be 18.3 mm; with Staphylococcus aureus [14], 14.2 mm; in the assay on Enterococcus faecalis [15], 17.1 mm; in the assay with Bacillus cereus [16] it was 15.5 mm; in the assay with Candida albicans, 20.9 mm.
`O/N=C/c1nccn1-c1ccc(F)cc1`: the MIC against Aeromonas hydrophila [1] is 25 µg/mL (≈ 122 µM); against Pseudomonas aeruginosa [2], 50 µg/mL (≈ 244 µM); against Klebsiella pneumoniae [3], 100 µg/mL (≈ 487 µM); against Escherichia coli [4], 25 µg/mL (≈ 122 µM); with Clostridium perfringens [5] it was 100 µg/mL (≈ 487 µM); against Staphylococcus aureus [6], 100 µg/mL (≈ 487 µM). The MIC stood at 25 µg/mL (≈ 122 µM) in the assay on Enterococcus faecalis [7] and 50 µg/mL (≈ 244 µM) in the assay with Bacillus cereus [8]. The zone of inhibition at 250 µg/disc amounted to 15 mm in the assay with Aspergillus fumigatus; 18.6 mm with Talaromyces funiculosus; 15.3 mm in the assay with Aeromonas hydrophila [9]; 9.8 mm in the assay on Pseudomonas aeruginosa [10]; 10.3 mm with Klebsiella pneumoniae [11]; 14.8 mm in the assay with Escherichia coli [12]. The zone of inhibition at 250 µg/disc in the assay on Clostridium perfringens [13] came to 8.6 mm; in the assay with Staphylococcus aureus [14], 12.4 mm; in the assay with Enterococcus faecalis [15], 12.2 mm; in the assay on Bacillus cereus [16], 14 mm; in the assay on Candida albicans, 18.9 mm.
On to `O=C(O)c1cn(C2CC2)c2cc(N3CCNCC3)c(F)cc2c1=O` [CIPROFLOXACIN], for which the MIC with Pseudomonas aeruginosa [17] was above 4 µg/mL; against Acinetobacter baumannii, 0.5 µg/mL (≈ 1.51 µM); with Aeromonas caviae [18], 1 µg/mL (≈ 3.02 µM); against Aeromonas caviae [19], 0.5 µg/mL (≈ 1.51 µM); in the assay with Aeromonas hydrophila [20] it was 2 µg/mL (≈ 6.04 µM); in the assay on Kluyvera intermedia, 0.5 µg/mL (≈ 1.51 µM). This molecule gave an MIC in the assay with Klebsiella pneumoniae [21] of 2 µg/mL (≈ 6.04 µM).
`O/N=C/c1nccn1-c1ccccc1`: the MIC in the assay with Aeromonas hydrophila [1] is 50 µg/mL (≈ 267 µM); with Pseudomonas aeruginosa [2] it was 25 µg/mL (≈ 134 µM); in the assay with Klebsiella pneumoniae [3], 100 µg/mL (≈ 534 µM); with Escherichia coli [4], 50 µg/mL (≈ 267 µM); in the assay on Clostridium perfringens [5] it was 100 µg/mL (≈ 534 µM); with Staphylococcus aureus [6], 100 µg/mL (≈ 534 µM). Besides, the minimum inhibitory concentration (MIC) worked out at 6.25 µg/mL (≈ 33.4 µM) in the assay with Enterococcus faecalis [7] and 50 µg/mL (≈ 267 µM) in the assay with Bacillus cereus [8]. Besides, the zone of inhibition at 250 µg/disc in the assay on Aspergillus fumigatus turned out to be 19.5 mm; in the assay on Talaromyces funiculosus, 17.9 mm; in the assay with Aeromonas hydrophila [9], 17.7 mm; with Pseudomonas aeruginosa [10], 15.8 mm; in the assay on Klebsiella pneumoniae [11], 17.2 mm; with Escherichia coli [12], 17.8 mm. Further, the zone of inhibition at 250 µg/disc was 16.5 mm in the assay on Clostridium perfringens [13]; 10.1 mm in the assay on Staphylococcus aureus [14]; 15.7 mm with Enterococcus faecalis [15]; 15.4 mm with Bacillus cereus [16]; 16.4 mm with Candida albicans.
